Results as given in PMC9474599 (Immunity, 2022).
“Also recorded” adds a separate entry of the source. *1 amine or outer side, *2 acyl side, *3 side chain or, on linkers, in order; H or OH if unused. Where a SMILES comes first, the peptide text is derived from it. Bridges are numbered along the chain shown (N, C = ends). Where no end group is shown, it is not given here. [ ]: non-standard residue; d: D form. The star is where a group is joined. X1 = CC(=O)NC(C(=O)OC(C(C)C)C(N[*:1])C(=O)[*:2])C(O)C(C)C; Biotin = O=C1N[C@H]2[C@H](CS[C@H]2CCCCC(=O)*)N1; PhLac = O=C(O)[CH](O)Cc1ccccc1; NMeT = CN[CH](C(=O)O)[CH](C)O; NMeA = CN[CH](C)C(=O)O; NMeDha = C=C(NC)C(=O)O

Assays:
bone marrow neutrophils [1] = test: Western blot of IL-1β release from neutrophils; type: cell-based, mouse; details: for Inhibition of hBD3-mediated IL-1β release: WT neutrophils, inhibitor 10μM added together with LTA, n=3
Mrgpra2b-GFP [2] = molecular target: T1, Mrgpra2b-GFP (Mus musculus, UniProt Q91WW4); test: co-IP of biotin-hBD3 with Mrgpra2b-GFP; type: binding; details: 10μM biotin-hBD3, 4°C overnight, anti-GFP beads, anti-biotin western blot
T1 sequence (Q91WW4 1-305): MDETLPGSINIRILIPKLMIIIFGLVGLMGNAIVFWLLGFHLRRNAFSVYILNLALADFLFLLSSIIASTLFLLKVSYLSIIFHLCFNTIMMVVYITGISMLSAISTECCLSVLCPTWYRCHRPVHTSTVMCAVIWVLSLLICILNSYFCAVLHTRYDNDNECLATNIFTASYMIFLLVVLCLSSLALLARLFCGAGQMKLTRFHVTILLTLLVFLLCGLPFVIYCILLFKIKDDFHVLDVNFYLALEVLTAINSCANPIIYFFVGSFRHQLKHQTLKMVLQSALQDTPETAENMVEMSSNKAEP

Mrgpra2b = molecular target: T2, Mrgpra2b (Mus musculus, UniProt Q91WW4); test: FLIPR intracellular Ca2+ mobilization, HEK cells expressing Mrgpra2b; type: cell-based; details: for Mrgpra2 receptor activation: FLIPR Ca2+ mobilization, Figure S1E (negative peptides), Figure 1E
T2 sequence (Q91WW4 1-305): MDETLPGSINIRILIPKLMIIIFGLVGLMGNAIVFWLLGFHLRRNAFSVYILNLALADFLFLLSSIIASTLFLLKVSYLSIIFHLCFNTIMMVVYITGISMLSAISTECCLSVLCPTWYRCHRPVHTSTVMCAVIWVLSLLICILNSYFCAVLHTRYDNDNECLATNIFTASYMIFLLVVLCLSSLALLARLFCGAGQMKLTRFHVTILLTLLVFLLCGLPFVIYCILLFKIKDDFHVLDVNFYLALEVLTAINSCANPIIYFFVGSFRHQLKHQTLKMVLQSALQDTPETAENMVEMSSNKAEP

neutrophils [3] = test: Neutrophil elastase release; type: cell-based; details: Mrgpra2 dKO mouse neutrophils; hBD3 0-10 μM or 10 μM mBD14, one hour; n=5
Outline: (§1)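 Bone marrow neutrophils were MACS-purified from 8-10-week-old C57BL/6J-background mice of both sexes, with >90% purity by flow cytometry. 2×10^5 cells in RPMI were incubated 1 h with 0, 1, 5 or 10 μM hBD3 or 10 μM mBD14, both dissolved in RPMI. Elastase and MPO in the supernatant were quantified by DuoSet sandwich ELISA.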

neutrophils [4] = test: Neutrophil myeloperoxidase; type: cell-based; details: Mrgpra2 dKO mouse neutrophils; hBD3 0-10 μM or 10 μM mBD14, one hour; n=5
Outline: as §1

bone marrow neutrophils [5] = test: IL-1β and Cxcl2 release from neutrophils; type: cell-based, mouse
Outline: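 MACS-purified bone marrow neutrophils were primed with 1 μg/mL S. aureus lipoteichoic acid for 2 h. hBD3 or mBD14 was then added at 10 μM final. After a further 2 h, supernatants were collected and cells lysed in RIPA buffer. IL-1β and Cxcl2 were measured in both fractions by DuoSet ELISA. 5 mM ATP served as positive control.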

bone marrow neutrophils [6] = test: Proteome profiler array of neutrophil cytokines and chemokines; type: cell-based, mouse; details: S. aureus LTA 1 μg/mL alone (signal 1), vs control
S. aureus = test: Intradermal S. aureus skin infection, bacterial bioluminescence; type: in vivo, Staphylococcus aureus USA300 LAC::lux in mouse; details: 100ng each, co-injected with S. aureus; bioluminescence 24 hours post-infection; n=8-36
MRGPRX3-FLAG (human) = MRGPRX3-FLAG (human) (UniProt Q96LB0)
Mrgpra2b-GFP [7] = molecular target: T3, Mrgpra2b-GFP (mouse, UniProt Q91WW4 1-305); test: flow cytometry on cells
T3 sequence (looked up): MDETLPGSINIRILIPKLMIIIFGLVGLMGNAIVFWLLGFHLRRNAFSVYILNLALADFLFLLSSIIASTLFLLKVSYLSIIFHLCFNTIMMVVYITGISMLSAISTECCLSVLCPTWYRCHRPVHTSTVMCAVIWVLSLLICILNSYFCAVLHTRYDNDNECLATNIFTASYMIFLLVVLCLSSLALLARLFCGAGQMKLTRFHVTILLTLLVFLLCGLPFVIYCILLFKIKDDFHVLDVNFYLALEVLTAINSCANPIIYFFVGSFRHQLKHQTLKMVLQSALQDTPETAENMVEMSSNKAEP

[8] = ELISA, LTA 1 μg/mL 2 hours, then 10 μM hBD3 or mBD14 for 2 hours, n=5

Chain of MRGPRX3-FLAG (human) (Q96LB0 whole entry): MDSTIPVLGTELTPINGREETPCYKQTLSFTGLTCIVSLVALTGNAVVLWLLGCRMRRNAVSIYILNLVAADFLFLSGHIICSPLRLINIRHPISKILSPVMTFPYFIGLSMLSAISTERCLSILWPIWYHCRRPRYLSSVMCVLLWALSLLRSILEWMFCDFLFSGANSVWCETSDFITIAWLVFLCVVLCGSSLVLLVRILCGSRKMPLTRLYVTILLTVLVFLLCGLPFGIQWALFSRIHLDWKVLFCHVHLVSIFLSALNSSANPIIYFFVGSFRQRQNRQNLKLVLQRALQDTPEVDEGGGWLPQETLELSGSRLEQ

Molecule: CC(C)[C@H](NC(=O)c1ccc2ccccc2n1)C(=O)N[C@@H](CC(=O)O)C(=O)COc1c(F)cccc1F [Q-VD-OPh]
- Inhibition of hBD3-mediated IL-1β release (bone marrow neutrophils [1]): inhibited; also recorded: effectively reduced IL-1β release from WT neutrophils in response to hBD3

Molecule: C=C1C(=O)NC(C)C(=O)N(C)C(C)C(=O)NC(C(OC(=O)C(NC(C)=O)C(O)C(C)C)C(C)C)C(=O)N(C)C(C(C)OC)C(=O)OC(C)C(NC(C)=O)C(=O)OC(Cc2ccccc2)C(=O)N1C (stereo not shown) [YM-254890] (Ac-T[PhLac][NMeDha]A[NMeA][X1][NMeT](Me); ester 1-C; configuration not given here)
- Inhibition of hBD3-mediated IL-1β release (bone marrow neutrophils [1]): inhibited

Molecule: Biotin-GIINTLQKYYCRVRGGRCAVLSCLPKEEQIGKCSTRGRKCCRRKK (disulfide 11-40, 18-33, 23-41) [biotin-hBD3]
- Co-precipitation with Mrgpra2b-GFP (Mrgpra2b-GFP [2]): co-precipitated only with Mrgpra2b-GFP; also recorded: could be co-precipitated

Molecule: FLPKTLRKFFCRIRGGRCAVLNCLGKEEQIGRCSNSGRKCCRKKK (disulfide 11-40, 18-33, 23-41) [mBD14]
- EC50 (Mrgpra2b): 18.7 µM
- Mrgpra2 receptor activation (Mrgpra2b): evoked robust receptor activation
- Elastase release, Mrgpra2 dKO neutrophils (neutrophils [3]): did not respond to hBD3 or mBD14 stimuli
- MPO release, Mrgpra2 dKO neutrophils (neutrophils [4]): did not respond to hBD3 or mBD14 stimuli
- Synthesis of IL-1β or Cxcl2, defensin alone (bone marrow neutrophils [5]; ELISA, total = secreted + intracellular, defensin alone, no LTA, n=5): did not induce the synthesis of IL-1β or Cxcl2
- Cxcl2 release, LTA-primed Mrgpra2 dKO neutrophils (bone marrow neutrophils [5]; [8]): did not respond to hBD3 or mBD14
- Cxcl2 release, LTA-primed WT neutrophils (bone marrow neutrophils [5]; [8]): released IL-1β and Cxcl2 in response to hBD3 or mBD14 stimuli; also recorded: significant increase in the amount of IL-1β and Cxcl2
- IL-1β release, LTA-primed Mrgpra2 dKO neutrophils (bone marrow neutrophils [5]; [8]): did not respond to hBD3 or mBD14
- IL-1β release, LTA-primed WT neutrophils (bone marrow neutrophils [5]; [8]): released IL-1β and Cxcl2 in response to hBD3 or mBD14 stimuli; also recorded: significant increase in the amount of IL-1β

Molecule: KKINNPVSCLRKGGRCWNRCIGNTRQIGSCGVPFLKCCKRK (disulfide 9-37, 16-30, 20-38) [mBD3]
- EC50 (Mrgpra2b): 42.8 µM

Molecule: hBD1: Human peptide hBD1 (DHYNCVSSGGQCLYSACPIFTKIQGTCYRGKAKCCK; UniProt P60022 33-68, looked up)
- Mrgpra2 receptor activation (Mrgpra2b): did not trigger receptor activation

Molecule: hBD2: Human peptide, printed as 'hBD1, 2 and 4' (GIGDPVTCLKSGAICHPVFCPRRYKQIGTCGLPGTKCCKKP; UniProt O15263 24-64, looked up)
- Mrgpra2 receptor activation (Mrgpra2b): did not trigger receptor activation

Molecule: hBD4: Human peptide, printed as 'hBD1, 2 and 4' (EFELDRICGYGTARCRKKCRSQEYRIGRCPNTYACCLRKWDESLLNRTKP; UniProt Q8WTQ1 23-72, looked up)
- Mrgpra2 receptor activation (Mrgpra2b): did not trigger receptor activation

Molecule: lipoteichoic acid [LTA]
- Release of IL-1ra, Ccl3, Ccl4, Cxcl2 and TNFα by LTA alone (bone marrow neutrophils [6]): triggered the release of more IL-1ra, Ccl3, Ccl4, Cxcl2 and TNFα compared to the control
- IL-1β production and release by LTA alone (bone marrow neutrophils [5]; S. aureus LTA 1 μg/mL alone (signal 1), Figure 7A, D): induced the production of IL-1β, but the cytokine was not released from the cells
- Priming effect of LTA, WT versus Mrgpra2 dKO neutrophils (bone marrow neutrophils [5]; S. aureus LTA 1 μg/mL, Figure 7A, C, D): did not differ between WT or Mrgpra2 dKO neutrophils
- Production of pro-IL-1β by LTA (bone marrow neutrophils [1]; S. aureus LTA 1 μg/mL, WT and Mrgpra2 dKO neutrophils): induced the production of pro-IL-1β in both WT and Mrgpra2 dKO neutrophils

Molecule: mBD1: mouse peptide mBD1 (DQYKCLQHGGFCLRSSCPSNTKLQGTCKPDKPNCCKS; UniProt P56386 33-69, looked up)
- Mrgpra2 receptor activation (Mrgpra2b): did not trigger receptor activation

Molecule: mBD2: mouse peptide, printed as 'mBD1, 2, 4' (AVGSLKSIGYEAELDHCHTNGGYCVRAICPPSARRPGSCFPEKNPCCKYMK; UniProt P82020 21-71, looked up)
- Mrgpra2 receptor activation (Mrgpra2b): did not trigger receptor activation

B1: IL-1β: Recombinant IL-1β, R&D systems 401-ML (protein, UniProt P10749 118-269, looked up)
Interleukin-1 beta: VPIRQLHYRLRDEQQKSLVLSDPYELKALHLNGQNINQQVIFSMSFVQGEPSNDKIPVALGLKGKNLYLSCVMKDGTPTLQLESVDPKQYPKKKMEKRFVFNKIEVKSKVEFESAEFPNWYISTSQAEHKPVFLGNNSGQDIIDFTMESVSS
- Bacterial load / anti-S. aureus rescue, Def cKO mice (S. aureus): rescued the anti-S. aureus defect of Mrgpra2 dKO and Def cKO mice; also recorded: significantly reduced the bacterial load
- Bacterial load / anti-S. aureus rescue, Mrgpra2 dKO mice (S. aureus): rescued the anti-S. aureus defect of Mrgpra2 dKO and Def cKO mice; also recorded: significantly reduced the bacterial load

B2: Cxcl2: recombinant mouse Cxcl2, R&D (protein, UniProt P10889 28-100, looked up)
C-X-C motif chemokine 2: AVVASELRCQCLKTLPRVDFKNIQSLSVTPPGPHCAQTEVIATLKGGQKVCLDPEAPLVQKIIQKILNKGKAN
- Bacterial load / anti-S. aureus rescue, Def cKO mice (S. aureus): did not rescue Mrgpra2 or Def KO phenotypes; also recorded: did not alter the mutant phenotypes
- Bacterial load / anti-S. aureus rescue, Mrgpra2 dKO mice (S. aureus): did not rescue Mrgpra2 or Def KO phenotypes; also recorded: did not alter the mutant phenotypes

Molecule: GIINTLQKYYCRVRGGRCAVLSCLPKEEQIGKCSTRGRKCCRRKK (ends and bridges not checked; cysteine pairing not given here) [Human beta-defensin 3]
- EC50 of FLIPR intracellular calcium mobilization in HEK cells expressing MRGPRX3 (MRGPRX3-FLAG (human)): 10.8 µM

Molecule: Biotin-GIINTLQKYYCRVRGGRCAVLSCLPKEEQIGKCSTRGRKCCRRKK (peptide, UniProt P81534 23-67, looked up, ends and bridges not checked) [N-terminal biotinylated human beta-defensin 3]
- Kd (Mrgpra2b-GFP [7]): 15.9 µM
